According to ChEMBL document CHEMBL4020842, “Discovery of N1-(4-((7-Cyclopentyl-6-(dimethylcarbamoyl)-7 H-pyrrolo[2,3- d]pyrimidin-2-yl)amino)phenyl)- N8-hydroxyoctanediamide as a Novel Inhibitor Targeting Cyclin-dependent Kinase 4/9 (CDK4/9) and Histone Deacetlyase1 (HDAC1) against Malignant Cancer” (J Med Chem, 2018):
pIC50: −log10 of the molar value. The source made the active and inactive calls. The calls are words filed in the database; no cut-off is given here.

Experiments:
Histone deacetylase 1 = Histone deacetylase 1 (Homo sapiens, UniProt Q13547); test: Inhibition of HDAC1 in human HepG2 cells assessed as increase in acetylated-histone H3 level at 1 to 5 uM after 48 hrs by Western blot method; type: cell-based
Sequence of Histone deacetylase 1 (Q13547 whole entry): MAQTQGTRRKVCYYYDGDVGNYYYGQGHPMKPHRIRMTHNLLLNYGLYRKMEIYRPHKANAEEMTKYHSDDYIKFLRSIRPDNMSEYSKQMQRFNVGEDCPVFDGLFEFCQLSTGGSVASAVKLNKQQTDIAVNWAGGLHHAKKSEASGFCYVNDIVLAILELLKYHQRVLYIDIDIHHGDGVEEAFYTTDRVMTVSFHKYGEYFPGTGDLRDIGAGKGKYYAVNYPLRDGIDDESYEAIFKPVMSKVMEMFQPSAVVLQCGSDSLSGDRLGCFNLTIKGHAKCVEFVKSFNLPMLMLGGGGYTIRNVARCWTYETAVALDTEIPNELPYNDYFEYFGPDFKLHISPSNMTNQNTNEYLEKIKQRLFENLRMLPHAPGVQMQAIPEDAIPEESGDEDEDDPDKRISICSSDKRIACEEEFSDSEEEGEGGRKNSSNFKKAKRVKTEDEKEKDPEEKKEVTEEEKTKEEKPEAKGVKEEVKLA

[1] = Half life in Sprague-Dawley rat at 20 mg/kg, iv administered as single dose by HPLC analysis; type: ADME, organism-based; details: in vivo
[2] = Cmax in Sprague-Dawley rat at 20 mg/kg, iv administered as single dose by HPLC analysis; type: ADME, organism-based; set-up: dose 20 mg/kg, route intravenous; details: in vivo
MDA-MB-231 [3] = test: Induction of apoptosis in human MDA-MB-231 cells assessed as early apoptotic cells at 1 uM after 48 hrs by annexin V-FITC/propidium iodide staining based flow cytometry (reference value: 0.4%); type: functional
A549 [4] = test: Induction of apoptosis in human A549 cells assessed as early apoptotic cells at 5 uM after 48 hrs by annexin V-FITC/propidium iodide staining based flow cytometry (reference value: 0.41%); type: functional
MDA-MB-231 [5] = test: Induction of apoptosis in human MDA-MB-231 cells assessed as live cells at 10 uM after 48 hrs by annexin V-FITC/propidium iodide staining based flow cytometry (reference value: 98.1%); type: functional
A549 [6] = test: Induction of apoptosis in human A549 cells assessed as early apoptotic cells at 10 uM after 48 hrs by annexin V-FITC/propidium iodide staining based flow cytometry (reference value: 0.41%); type: functional
A549 [7] = test: Downregulation of CDK4 protein expression in human A549 cells after 48 hrs by Western blot method; type: functional, cell-based
[8] = target: CDK9/cyclin T1 (Homo sapiens) (UniProt O60563+P50750); test: Inhibition of recombinant human full length C-terminal 6His-tagged CDK9/Cyclin-T1 co-expressed in baculovirus infected sf21 cells at 1 uM using PDKtide substrate in presence of [gamma33P]ATP after 10 mins by scintillation counting method relative to control
Rattus norvegicus = test: Apparent volume of distribution at steady state in Sprague-Dawley rat at 20 mg/kg, po administered as single dose by HPLC analysis; type: ADME, organism-based; details: in vivo
HepG2 [9] = test: Induction of apoptosis in human HepG2 cells assessed as live cells at 1 uM after 48 hrs by annexin V-FITC/propidium iodide staining based flow cytometry (reference value: 96.7%); type: functional
MDA-MB-231 [10] = test: Induction of apoptosis in human MDA-MB-231 cells assessed as live cells at 5 uM after 48 hrs by annexin V-FITC/propidium iodide staining based flow cytometry (reference value: 98.1%); type: functional
Mus musculus = test: Toxicity in Balb/c mouse assessed as overt signs of toxicity at 45 to 130 mg/kg, ip for 16 consecutive days; type: organism-based; details: in vivo
Hep 3B2 [11] = test: Induction of apoptosis in human Hep3B cells assessed as live cells at 1 uM after 48 hrs by annexin V-FITC/propidium iodide staining based flow cytometry (reference value: 97.9%); type: functional
Hep 3B2 [12] = test: Downregulation of CDK4 protein expression in human Hep3B cells after 48 hrs by Western blot method; type: functional, cell-based
T47D [13] = test: Cell cycle arrest in human T47D cells assessed as accumulation at G0/G1 phase at 625 nM after 24 hrs by propidium iodide staining based flow cytometry; type: functional
Outline: (§1)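 Cells were exposed for 24 h to a range of concentrations (625 nM, 2.5 and 10 µM), with DMSO vehicle as control. They were then stained with propidium iodide and analysed by flow cytometry to obtain the percentages of cells in G0/G1, S and G2 phases.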

[14] = target: CDK4/Cyclin D3 (Homo sapiens) (UniProt P11802+P30281); test: Inhibition of recombinant human full length N-terminal GST-tagged CDK4/Cyclin-D3 co-expressed in baculovirus infected sf21 cells at 1 uM using Rb substrate in presence of [gamma33P]ATP after 10 mins by scintillation counting method relative to control
A549 [15] = test: Induction of apoptosis in human A549 cells assessed as early apoptotic cells at 1 uM after 48 hrs by annexin V-FITC/propidium iodide staining based flow cytometry (reference value: 0.41%); type: functional
Hep 3B2 [16] = test: Induction of apoptosis in human Hep3B cells assessed as live cells at 10 uM after 48 hrs by annexin V-FITC/propidium iodide staining based flow cytometry (reference value: 97.9%); type: functional
T47D [17] = test: Induction of apoptosis in human T47D cells assessed as early apoptotic cells at 5 uM after 48 hrs by annexin V-FITC/propidium iodide staining based flow cytometry (reference value: 7.7%); type: functional
T47D [18] = test: Induction of apoptosis in human T47D cells assessed as live cells at 10 uM after 48 hrs by annexin V-FITC/propidium iodide staining based flow cytometry (reference value: 85.3%); type: functional
A549 [19] = test: Induction of apoptosis in human A549 cells assessed as late apoptotic cells at 5 uM after 48 hrs by annexin V-FITC/propidium iodide staining based flow cytometry (reference value: 0.88%); type: functional
[20] = AUC (0 to infinity) in Sprague-Dawley rat at 20 mg/kg, ip administered as single dose by HPLC analysis; type: ADME, organism-based; set-up: dose 20 mg/kg, time infinity, route intraperitoneal; details: in vivo
4T1 = test: Antitumor activity against mouse Fluc-labeled 4T1 cells implanted in Balb/c mouse assessed as tumor growth inhibition at 90 mg/kg, ip administered daily for 18 days measured after 8 to 25 days by bioluminescence assay relative to control; type: functional; details: 4T1, ip, read-out: TGI
Outline: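 Luciferase (Fluc) reporter introduced into 4T1 cells by lentiviral transduction. Cells implanted orthotopically into mammary fat pads of female BALB/c mice aged 6–8 weeks. Once tumours averaged 100 mm3, dosing was daily by IP injection. Bioluminescence imaging was done at days 8 and 25 to reflect viable tumour cell number. Tumour weight was recorded at study end.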

Hep 3B2 [21] = test: Induction of apoptosis in human Hep3B cells assessed as early apoptotic cells at 1 uM after 48 hrs by annexin V-FITC/propidium iodide staining based flow cytometry (reference value: 1.91%); type: functional
HepG2 [22] = test: Downregulation of Cyclin-D1 protein expression in human HepG2 cells after 48 hrs by Western blot method; type: functional, cell-based
Outline: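 Treated cells were lysed and CDK4 and cyclin D1 protein levels were assessed by Western blot.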

MDA-MB-231 [23] = test: Cell cycle arrest in human MDA-MB-231 cells assessed as accumulation at G0/G1 phase at 625 nM after 24 hrs by propidium iodide staining based flow cytometry; type: functional; outline: as §1
Aurora kinase A = Aurora kinase A (Homo sapiens, UniProt O14965); test: Inhibition of recombinant human full length C-terminal 6His-tagged Aurora-A expressed in baculovirus infected sf21 cells using kemptide substrate in presence of [gamma33P]ATP after 10 mins by scintillation counting method
Sequence of Aurora kinase A (O14965 whole entry): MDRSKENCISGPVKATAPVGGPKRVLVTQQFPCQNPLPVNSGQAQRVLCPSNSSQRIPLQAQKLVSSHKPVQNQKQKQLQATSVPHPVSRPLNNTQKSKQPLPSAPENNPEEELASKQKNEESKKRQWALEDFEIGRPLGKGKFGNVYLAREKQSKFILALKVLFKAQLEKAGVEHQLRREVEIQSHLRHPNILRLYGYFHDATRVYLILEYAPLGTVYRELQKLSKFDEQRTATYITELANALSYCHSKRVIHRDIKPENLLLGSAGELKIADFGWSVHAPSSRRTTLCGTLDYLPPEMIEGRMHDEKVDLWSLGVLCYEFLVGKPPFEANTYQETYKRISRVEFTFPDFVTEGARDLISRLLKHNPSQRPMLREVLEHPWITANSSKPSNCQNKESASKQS

NCI-H460 = test: Induction of apoptosis in human NCI-H460 cells assessed as necrotic cells at 5 uM after 48 hrs by annexin V-FITC/propidium iodide staining based flow cytometry (reference value: 1.34%); type: functional
T47D [24] = test: Induction of apoptosis in human T47D cells assessed as caspase-3 cleavage after 48 hrs by Western blot method; type: functional, cell-based
Outline: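 Cells were treated with or without test agent, alongside a control, for 48h. They were then lysed and analysed by Western blot for Bcl-2 protein and cleaved caspase 3.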

MDA-MB-231 [25] = test: Induction of apoptosis in human MDA-MB-231 cells assessed as necrotic cells at 10 uM after 48 hrs by annexin V-FITC/propidium iodide staining based flow cytometry (reference value: […]); type: functional

CN(C)C(=O)c1cc2cnc(Nc3ccc(NC(=O)CCCCCCC(=O)NO)cc3)nc2n1C1CCCC1
inhibition (Histone deacetylase 1): Active
half-life [1]: 10.8 h
Cmax [2]: 3.85 µg/mL
Activity (MDA-MB-231 [3]): 0.78%
Activity (A549 [4]): 2.41%
Activity (MDA-MB-231 [5]): 87.1%
Activity (A549 [6]): 5.95%
Activity (A549 [7]): Dose-dependent effect
inhibition [8]: 97%
Vdss(app) (Rattus norvegicus): 431.52 L/kg
Activity (HepG2 [9]): 87.4%
Activity (MDA-MB-231 [10]): 90.3%
Activity (Mus musculus): Non-Toxic
Activity (Hep 3B2 [11]): 85.8%
Activity (Hep 3B2 [12]): Dose-dependent effect
Activity (T47D [13]): Active
inhibition [14]: 101%
Activity (A549 [15]): 0.57%
Activity (Hep 3B2 [16]): 72.8%
Activity (T47D [17]): 14.1%
Activity (T47D [18]): 43.2%
Activity (A549 [19]): 13%
AUC(0-inf) [20]: 2.13 µg·h/mL
inhibition in vivo at 90 mg/kg (4T1): 78.4%
Activity (Hep 3B2 [21]): 3.82%
Activity (HepG2 [22]): Dose-dependent effect
Activity (MDA-MB-231 [23]): Active
pIC50 (Aurora kinase A): 7.92
Activity (NCI-H460): 3.88%
Activity (T47D [24]): Active
Activity (MDA-MB-231 [25]): 1.21%
